Cneo AK release: Cryptococcus neoformans lysis via adenylate kinase release; 0.2% of 360,000 active; lysis activity, % at 15 µM; C. neoformans lysis, adenylate kinase release luminescence, 4 h; normalised: neutral wells 0, clomiphene wells 100;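 active = mean lysis activity across replicates of at least 80%, whatever share of replicates individually reach that level; inactive = mean lysis activity below 80%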
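Signal: Adenylate kinase release luminescence | Assay system: Log-phase Cryptococcus neoformans yeast cells | Input: Cells at 5 × 10^6 per mL | Buffer or medium: Fresh YPD growth medium | Compound: Single dose | Schedule: Static 4 h at 37 °C with compound, 1 h detection | Controls: Clomiphene | Read-out: Luminescence rise reflecting yeast cell lysis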
SUMO Mot1 rescue: inhibitors of SUMOylation pathway: yeast Mot1-301 growth rescue. S. cerevisiae Mot1-301 growth rescue, ATP luminescence, 38.5C; percent above DMSO median, 100 means doubled. growth rescue, % at 18.8 µM. 1% of 320,000 active. AID 2716;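 active = every valid replicate shows activation above 250% relative to neutral control wells; inactive = the rest, any valid replicate at or below 250%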
C2C12 statin: suppression of simvastatin myotoxicity; C2C12 myotubes + simvastatin, ATP luminescence, 48 h; scaled: DMSO 0, geranylgeraniol control 100; rescue of ATP level, % at 7.49 µM; 0.78% of 330,000 active; AID 602340;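 active = mean ATP rescue above about 67%, or every replicate alone reaching that limit, limit read from the data, passing the limit was not always enough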;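 note: myotubes were challenged with 10 µM simvastatin during compound exposure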
Large screens that a line does not name were inactive; ! = not active in a repeat. Hits are enriched below; roughly 1.5% of the tested compounds scored in any of these assays.

O=C(NCc1ccc(F)cc1)c1cccs1	SUMO Mot1 rescue 318
Cc1noc(C)c1NC(=O)Nc1ccc2c(c1)C(=O)N([C@@H](C)CO)C[C@@H](C)[C@@H](CN(C)CC1CC1)OCCCC[C@@H](C)O2	none (no result: SUMO Mot1 rescue, C2C12 statin)
O=C(C[C@@H]1CC[C@@H]2[C@H](COC[C@H](O)CN2C(=O)c2cccnc2)O1)NCc1ccc(Cl)cc1	none (no result: SUMO Mot1 rescue)
C[C@H](CO)N1C[C@H](C)[C@@H](CN(C)Cc2ccc(Cl)c(Cl)c2)Oc2ccc(NS(=O)(=O)c3ccc(F)cc3)cc2CC1=O	C2C12 statin 112 (no result: Cneo AK release, SUMO Mot1 rescue)
CC(C)NC(=O)Nc1ccc2c(c1)C(=O)N([C@@H](C)CO)C[C@@H](C)[C@@H](CN(C)S(=O)(=O)c1ccc(Cl)cc1)OCCCC[C@@H](C)O2	Cneo AK release 102 (no result: SUMO Mot1 rescue, C2C12 statin)
O=S(=O)(c1ccc(S(=O)(=O)N(Cc2ccco2)Cc2ccccc2Cl)cc1)N1CCCC1	C2C12 statin 93.5
Cc1ccc(S(=O)(=O)N(C)C[C@@H]2OCCCC[C@H](C)Oc3ccc(NC(=O)Nc4c(C)noc4C)cc3C(=O)N([C@@H](C)CO)C[C@H]2C)cc1	none (no result: SUMO Mot1 rescue, C2C12 statin)
CCC(=O)c1ccc(OCC(=O)O)cc1	C2C12 statin 107 (no result: Cneo AK release, SUMO Mot1 rescue)
C[C@@H]1CCCCO[C@H](CN(C)Cc2ccccc2)[C@H](C)CN([C@H](C)CO)C(=O)c2cc(NS(=O)(=O)c3cn(C)cn3)ccc2O1	none (no result: SUMO Mot1 rescue, C2C12 statin)
C[C@@H]1CCCCO[C@@H](CN(C)Cc2ccc(C(F)(F)F)cc2)[C@@H](C)CN([C@@H](C)CO)C(=O)c2cc(NS(=O)(=O)c3cn(C)cn3)ccc2O1	Cneo AK release 91 (no result: SUMO Mot1 rescue, C2C12 statin)
COC(=O)NC(=S)Nc1ccc(Oc2ccc(Cl)cc2)c(Cl)c1	none
O=C(c1cccnc1)N1C[C@H]2[C@@H](c3ccccc31)[C@@H](CO)N2C(=O)Nc1ccc(F)cc1	Cneo AK release 118 (no result: SUMO Mot1 rescue)
CC1CCN(S(=O)(=O)c2nnc(NC(=O)COc3ccccc3)s2)CC1	SUMO Mot1 rescue 292
Cc1ccc(N2CC(C(=O)Nc3ccc(N(C)C)cc3)CC2=O)cc1C (centres undefined)	C2C12 statin 148
COCCN=C1N[C@@H](c2ccccc2)C(C(=O)OC)=C(C)N1Cc1ccccc1	C2C12 statin 110
Cc1noc(C)c1NC(=O)Nc1ccc2c(c1)C(=O)N([C@H](C)CO)C[C@@H](C)[C@H](CN(C)S(=O)(=O)c1cccs1)O2	none (no result: SUMO Mot1 rescue)
O=[N+]([O-])c1cc(Cl)ccc1Sc1cccc2cccnc12	none
Cc1nc(N)sc1-c1nnc(SCC(=O)Nc2ccccc2C(F)(F)F)n1C	C2C12 statin 141.6
CO[C@@H]1CN(C)C(=O)c2cc(NC(=O)c3ccc(F)cc3)ccc2OC[C@@H](C)N(C(=O)c2ccc(F)cc2)C[C@@H]1C	none (no result: SUMO Mot1 rescue)
COc1ccc(S(=O)(=O)Nc2ccc3c(c2)C(=O)N([C@@H](C)CO)C[C@@H](C)[C@H](CN(C)C(=O)NC2CCCCC2)OCCCC[C@H](C)O3)cc1	none (no result: SUMO Mot1 rescue, C2C12 statin)
NC(=S)N/N=C/c1ccccc1O	none
CO[C@@H]1CN(C)C(=O)c2ccc(NC(=O)c3ccccc3F)cc2OC[C@H](C)NC[C@@H]1C	none (no result: SUMO Mot1 rescue)
O=C(NCC1CCCCC1)[C@@H]1[C@@H](CO)[C@@H]2Cn3c(cccc3=O)[C@H]1N2C(=O)c1cccnc1	none (no result: SUMO Mot1 rescue)
CCC(=O)Nc1ccc2c(c1)C(=O)N(C)C[C@H](OC)[C@@H](C)CN(C(=O)C1CC1)[C@H](C)CO2	none (no result: SUMO Mot1 rescue)
O=C1NCC(O)=C1C=NCCCO	none (no result: Cneo AK release, C2C12 statin)
CCOC(=O)CN1CC23C=CC(O2)C(C(=O)NC2CCCCC2)C3C1=O (centres undefined)	C2C12 statin 107.5
COCc1cn(CC[C@H]2CC[C@H](NC(=O)Nc3ccc(OC)cc3)[C@H](CO)O2)nn1	none (no result: SUMO Mot1 rescue)
COc1ccc(NC(=O)N(C)C[C@H]2Oc3ccc(NS(=O)(=O)c4ccc(OC)cc4)cc3C(=O)N([C@@H](C)CO)C[C@H]2C)cc1	C2C12 statin 73.2 (no result: SUMO Mot1 rescue)
O=C(/C=C/c1c(F)cccc1Cl)c1ccc(F)cc1	C2C12 statin 128.8
CN1C(=O)c2cc(NC(=O)Cc3ccccc3)ccc2OC[C@@H]2O[C@@H](CC(=O)NC3CCC3)CC[C@@H]21	none (no result: SUMO Mot1 rescue)
CCCN(C)C[C@H]1Oc2ncc(-c3cccc(C(=O)N(C)C)c3)cc2C(=O)N([C@H](C)CO)C[C@@H]1C	none (no result: SUMO Mot1 rescue)
O=C(C[C@H]1C[C@H]2c3cc(NC(=O)C4CCC4)ccc3O[C@H]2[C@@H](CO)O1)NCc1cccc(F)c1	Cneo AK release 94 (no result: SUMO Mot1 rescue)
COC(=O)Nc1ccc(Oc2ccccc2)cc1	SUMO Mot1 rescue 278
COc1ccc(S(=O)(=O)Nc2cc(C(=O)NCCCOC(C)C)ccc2N2CCOCC2)cc1	none (no result: Cneo AK release, C2C12 statin)
CN(C)CCn1c(=O)n(-c2ccc(F)cc2)c(=O)c2c3c(sc21)CCCCC3	none (no result: Cneo AK release)
C[C@@H]1CCCCO[C@H](CN(C)C(=O)Nc2ccc(F)cc2)[C@H](C)CN([C@@H](C)CO)C(=O)c2cc(NC(=O)Nc3cccc4ccccc34)ccc2O1	none (no result: SUMO Mot1 rescue)
CCCNC(=O)C(CC)NC(=O)c1ccc(C#N)cc1 (centres undefined)	none
C[C@@H]1CN([C@@H](C)CO)C(=O)c2cc(NC(=O)c3ccncc3)ccc2O[C@@H](C)CCCCO[C@H]1CN(C)Cc1ccc(C(F)(F)F)cc1	C2C12 statin 115.7 (no result: SUMO Mot1 rescue)
C[C@H](CO)N1C[C@H](C)[C@@H](CN(C)Cc2ccc(C(F)(F)F)cc2)OCCCC[C@H](C)Oc2ccc(NS(=O)(=O)c3cccs3)cc2C1=O	none (no result: SUMO Mot1 rescue)
C[C@H]1CN([C@@H](C)CO)C(=O)c2cc(-c3ccccc3F)cnc2O[C@@H]1CN(C)C(=O)CN(C)C	none (no result: SUMO Mot1 rescue)
COCC(=O)Nc1ccc2c(c1)OC[C@H](C)N(C(=O)c1ccccc1)C[C@@H](C)[C@@H](OC)CN(C)C2=O	none (no result: SUMO Mot1 rescue)
C=CCn1c(SCC(=O)Nc2cccc(C)c2)nnc1-c1cnccn1	none
C/C=C/c1ccc([C@@H]2[C@@H](CO)N(C(=O)CC)[C@@H]2CNC(=O)C2CC2)cc1	none (no result: SUMO Mot1 rescue)
CCc1ccc(CN2CC(C(=O)O)CC2=O)cc1 (centres undefined)	none
COCCNC(=O)C[C@@H]1C[C@H]2c3cc(NC(=O)C4CCC4)ccc3O[C@H]2[C@@H](CO)O1	Cneo AK release 84 (no result: SUMO Mot1 rescue)
C[C@@H]1CN([C@@H](C)CO)C(=O)c2cc(C#CC3CC3)cnc2O[C@H]1CN(C)Cc1ccccc1C(=O)O	none (no result: SUMO Mot1 rescue)
Cc1cc(=O)oc(C)c1C(=O)Nc1cccnc1Cl	none (no result: C2C12 statin)
C[C@H]1CN([C@@H](C)CO)C(=O)c2cccc(NC(=O)c3nc4ccccc4s3)c2O[C@H]1CN(C)CC1CC1	none (no result: SUMO Mot1 rescue)
Fc1ccc(C(c2nnnn2C2CCCC2)N2CCN(Cc3ccccc3)CC2)cc1 (centres undefined)	C2C12 statin 137 (no result: SUMO Mot1 rescue)
CNC(=O)C[C@@H]1CC[C@@H]2[C@@H](COc3ccc(NC(=O)c4cc(C)on4)cc3C(=O)N2C)O1	none (no result: SUMO Mot1 rescue)
N#Cc1ccccc1NC(=O)CSC1=Nc2ccccc2C2CC=NN12 (centres undefined)	none
COCC(=O)Nc1ccc2c(c1)OC[C@H](C)N(Cc1cncnc1)C[C@@H](C)[C@H](OC)CN(C)C2=O	none (no result: Cneo AK release, SUMO Mot1 rescue)
COc1cc(/C=C(\C#N)c2nc3ccccc3[nH]2)cc(Br)c1OCc1ccccc1	SUMO Mot1 rescue 486.9
